Test results published in ChEMBL document CHEMBL3994599, “Pallidopenillines: Polyketides from the Alga-Derived Fungus Penicillium thomii Maire KMM 4675” (J Nat Prod, 2016).
Activity calls are given as the source filed them. The calls are words filed in the database; no cut-off is given here.

What was measured:
[1] = test system: MEL28; test: Cytotoxicity against human MEL28 cells assessed as reduction in cell viability up to 100 uM after 24 to 72 hrs by MTT assay; type: functional, cell-based
[2] = test system: HCT-116; test: Cytotoxicity against human HCT116 cells assessed as reduction in cell viability up to 100 uM after 24 to 72 hrs by MTT assay; type: functional, cell-based
[3] = test system: RAW264.7; test: Inhibition of ROS generation in mouse RAW264.7 cells at 10 uM after 24 hrs by H2DCF-DA staining based fluorescence assay relative to control; type: functional; conditions: RAW264.7, 24 h
In short: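 RAW 264.7 murine macrophages were stimulated with lipopolysaccharide (LPS), and compounds were tested at 10 μM. ROS levels were expressed as percent change relative to control cells treated with LPS alone. Significance was reported as p values.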

[4] = test system: CWR22R; test: Cytotoxicity against human 22Rv1 cells assessed as inhibition of colony formation at 2 uM relative to control; type: functional
In short: (§1)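 Soft agar method: 22Rv1 human prostate cancer cells were grown in soft agar with compound. Colony formation and growth were compared with untreated control.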

[5] = test system: CWR22R; test: Cytotoxicity against human 22Rv1 cells assessed as reduction in cell viability up to 72 hrs by MTT assay; type: functional, cell-based; conditions: 22Rv1, 72 h
[6] = test system: CWR22R; test: Cytotoxicity against human 22Rv1 cells assessed as inhibition of colony formation at 1 uM relative to control; type: functional; in short: as §1

With CC(=O)OC[C@H]1CC[C@@H]2[C@@H](C(=O)CCO)[C@](C)(O)C=C[C@H]2C1 the Activity [1] was “inactive” and the Activity [2] was “inactive”.

With CC(=O)OCCC(=O)[C@@H]1[C@H]2CC[C@H](CO)C[C@@H]2C=C[C@@]1(C)O the Activity [1] was “inactive”, the Activity [2] was “inactive” and the inhibition at 10 µM [3] was 27%.

CC(=O)OCCC(=O)[C@@H]1[C@H]2CC[C@H](C)[C@@H](O)[C@@H]2[C@H](Cl)[C@@H](O)[C@@]1(C)O was tested, and the inhibition at 10 µM [3] was 37%.

For CC(=O)OCCC(=O)[C@@H]1[C@H]2CC[C@H](C)[C@@H](O)[C@@H]2C=C[C@@]1(C)O, the inhibition at 2 µM [4] was 40%, the Activity [1] was “inactive” and the Activity [2] was “inactive”.

With CC(=O)OCCC(=O)[C@@H]1[C@H]2CC[C@H](COC(C)=O)C[C@@H]2C=C[C@@]1(C)O the Activity [1] was “inactive” and the Activity [2] was “inactive”.

For C[C@H]1CC[C@H]2[C@@H](C=C[C@@](C)(O)[C@@H]2C(=O)CCO)[C@@H]1O, the Activity [1] was “inactive” and the Activity [2] was “inactive”.

CC(=O)OCCC(=O)[C@H]1C(C)=C[C@@H](O)[C@H]2[C@H](O)[C@@H](C)CC[C@H]12 was tested, and the IC50 [5] was 9.8 µM, the inhibition at 1 µM [6] was 40% and the inhibition at 10 µM [3] was 36%.
